# Assay results from ChEMBL document CHEMBL4715736, “Identification of anticancer agents based on the thieno[2,3-b]pyridine and 1H-pyrazole molecular scaffolds” (2016).
# What was measured:
# Assay type in all cases: functional
# HT-29 = test: Growth inhibition of human HT-29 cells incubated for 48 hrs by sulforhodamine B assay
# In short: (§1)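 NCI60 panel at the NCI Developmental Therapeutics Program. Only compounds active in the 10 µM screen went to dose-response testing. GI50, the concentration giving 50% of maximal inhibition of proliferation, and TGI, the concentration giving total growth inhibition, were derived from the dose-response curves.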
# RPMI-8226 [1] = test: Growth inhibition of human RPMI-8226 cells assessed as cell growth at 1 uM incubated for 48 hrs by sulforhodamine B assay relative to control; conditions: read-out: Activity
# BT-549 = test: Growth inhibition of human BT-549 cells assessed as cell growth at 0.1 uM incubated for 48 hrs by sulforhodamine B assay relative to control; conditions: read-out: Activity
# MOLT-4 [2] = test: Growth inhibition of human MOLT-4 cells incubated for 48 hrs by sulforhodamine B assay; conditions: for CC50: read-out: LC50 (the source's name); in short: as §1
# SW-620 = test: Growth inhibition of human SW-620 cells assessed as cell growth at 0.1 uM incubated for 48 hrs by sulforhodamine B assay relative to control; conditions: read-out: Activity
# NCI-H460 = test: Growth inhibition of human NCI-H460 cells assessed as cell growth at 100 uM incubated for 48 hrs by sulforhodamine B assay relative to control; conditions: read-out: Activity
# 786-0 [3] = test: Growth inhibition of human 786-0 cells assessed as cell growth at 0.01 uM incubated for 48 hrs by sulforhodamine B assay relative to control; conditions: read-out: Activity
# In short: (§2)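 NCI Developmental Therapeutics Program NCI60 panel. Compounds that were active in the 10 µM one-dose screen went on to dose–response testing. Growth at each concentration is expressed relative to untreated control (100%). GI50 (concentration giving 50% of maximal inhibition of proliferation) and TGI (concentration giving total growth inhibition) were derived from the curves.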
# CAKI-1 = test: Growth inhibition of human CAKI-1 cells assessed as cell growth at 100 uM incubated for 48 hrs by sulforhodamine B assay relative to control; conditions: read-out: Activity; in short: as §2
# OVCAR-8 [4] = test: Growth inhibition of human OVCAR-8 cells assessed as cell growth at 1 uM incubated for 48 hrs by sulforhodamine B assay relative to control; conditions: read-out: Activity
# HOP-62 = test: Growth inhibition of human HOP-62 cells assessed as cell growth at 100 uM incubated for 48 hrs by sulforhodamine B assay relative to control; conditions: read-out: Activity
# A498 [5] = test: Growth inhibition of human A498 cells assessed as cell growth at 100 uM incubated for 48 hrs by sulforhodamine B assay relative to control; conditions: read-out: Activity; in short: as §2
# 786-0 [6] = test: Growth inhibition of human 786-0 cells assessed as cell growth at 100 uM incubated for 48 hrs by sulforhodamine B assay relative to control; conditions: read-out: Activity
# IGROV-1 = test: Growth inhibition of human IGROV-1 cells assessed as cell growth at 0.1 uM incubated for 48 hrs by sulforhodamine B assay relative to control; conditions: read-out: Activity
# LOX IMVI = test: Growth inhibition of human LOX IMVI cells assessed as cell growth at 1 uM incubated for 48 hrs by sulforhodamine B assay relative to control; conditions: read-out: Activity
# OVCAR-8 [7] = test: Growth inhibition of human OVCAR-8 cells assessed as cell growth at 0.01 uM incubated for 48 hrs by sulforhodamine B assay relative to control; conditions: read-out: Activity
# 786-0 [8] = test: Growth inhibition of human 786-0 cells incubated for 48 hrs by sulforhodamine B assay; conditions: for CC50: read-out: LC50 (the source's name); in short: as §2
# A498 [9] = test: Growth inhibition of human A498 cells assessed as cell growth at 0.1 uM incubated for 48 hrs by sulforhodamine B assay relative to control; conditions: read-out: Activity; in short: as §2
# MDA-MB-468 = test: Growth inhibition of human MDA-MB-468 cells assessed as cell growth at 0.1 uM incubated for 48 hrs by sulforhodamine B assay relative to control; conditions: read-out: Activity
# NCI/ADR-RES = test: Growth inhibition of human NCI/ADR-RES cells assessed as cell growth at 0.01 uM incubated for 48 hrs by sulforhodamine B assay relative to control; conditions: read-out: Activity
# NCI-H226 [10] = test: Growth inhibition of human NCI-H226 cells assessed as cell growth at 0.01 uM incubated for 48 hrs by sulforhodamine B assay relative to control; conditions: read-out: Activity
# RXF 393 = test: Growth inhibition of human RXF 393 cells assessed as cell growth at 0.1 uM incubated for 48 hrs by sulforhodamine B assay relative to control; conditions: read-out: Activity
# MCF7 = test: Growth inhibition of human MCF7 cells assessed as cell growth at 0.1 uM incubated for 48 hrs by sulforhodamine B assay relative to control; conditions: read-out: Activity
# PC-3 = test: Growth inhibition of human PC-3 cells assessed as cell growth at 0.01 uM incubated for 48 hrs by sulforhodamine B assay relative to control; conditions: read-out: Activity
# NCI-H322M = test: Growth inhibition of human NCI-H322M cells assessed as cell growth at 0.01 uM incubated for 48 hrs by sulforhodamine B assay relative to control; conditions: read-out: Activity
# COLO 205 = test: Growth inhibition of human COLO 205 cells assessed as cell growth at 0.01 uM incubated for 48 hrs by sulforhodamine B assay relative to control; conditions: read-out: Activity; in short: as §2
# SNB-19 = test: Growth inhibition of human SNB-19 cells incubated for 48 hrs by sulforhodamine B assay
# In short: (§3)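 NCI DTP 60-line human tumour panel. Dose-response curves were run only for ligands active in the initial 10 µM screen. GI50 (concentration giving 50% of maximal inhibition of proliferation) and TGI (concentration giving total growth inhibition) were derived from these curves.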
# OVCAR-4 = test: Growth inhibition of human OVCAR-4 cells assessed as cell growth at 0.01 uM incubated for 48 hrs by sulforhodamine B assay relative to control; conditions: read-out: Activity
# SF-268 = test: Growth inhibition of human SF-268 cells assessed as cell growth at 100 uM incubated for 48 hrs by sulforhodamine B assay relative to control; conditions: read-out: Activity
# UACC-257 = test: Growth inhibition of human UACC-257 cells incubated for 48 hrs by sulforhodamine B assay; in short: as §3
# RPMI-8226 [11] = test: Growth inhibition of human RPMI-8226 cells assessed as cell growth at 0.1 uM incubated for 48 hrs by sulforhodamine B assay relative to control; conditions: read-out: Activity
# K562 = test: Growth inhibition of human K562 cells assessed as cell growth at 100 uM incubated for 48 hrs by sulforhodamine B assay relative to control; conditions: read-out: Activity
# NCI-H226 [12] = test: Growth inhibition of human NCI-H226 cells assessed as cell growth at 0.1 uM incubated for 48 hrs by sulforhodamine B assay relative to control; conditions: read-out: Activity
# RPMI-8226 [13] = test: Growth inhibition of human RPMI-8226 cells incubated for 48 hrs by sulforhodamine B assay; in short: as §3
# MOLT-4 [14] = test: Growth inhibition of human MOLT-4 cells assessed as cell growth at 100 uM incubated for 48 hrs by sulforhodamine B assay relative to control; conditions: read-out: Activity
# SR = test: Growth inhibition of human SR cells assessed as cell growth at 0.01 uM incubated for 48 hrs by sulforhodamine B assay relative to control; conditions: read-out: Activity
smiles,measurement,setting,value
Cc1cccc(NC(=O)c2sc3nc4c(cc3c2N)C(=O)CCC4)c1,GI50,HT-29,0.199 µM
same,LC50,HT-29,≥ 100 µM
same,TGI,HT-29,≥ 100 µM
same,growth at 1 µM,RPMI-8226 [1],36%
same,growth at 0.1 µM,BT-549,74%
same,TGI,MOLT-4 [2],> 100 µM
same,CC50,MOLT-4 [2],> 100 µM
same,growth at 0.1 µM,SW-620,60%
same,growth at 100 µM,NCI-H460,7%
same,growth at 0.01 µM,786-0 [3],88%
same,growth at 100 µM,CAKI-1,-22%
same,growth at 1 µM,OVCAR-8 [4],47%
same,growth at 100 µM,HOP-62,1%
same,growth at 100 µM,A498 [5],-53%
same,growth at 100 µM,786-0 [6],2%
same,growth at 0.1 µM,IGROV-1,86%
same,growth at 1 µM,LOX IMVI,47%
same,growth at 0.01 µM,OVCAR-8 [7],100%
same,GI50,786-0 [8],0.404 µM
same,TGI,786-0 [8],≥ 100 µM
same,CC50,786-0 [8],≥ 100 µM
same,growth at 0.1 µM,A498 [9],32%
same,growth at 0.1 µM,MDA-MB-468,45%
same,growth at 0.01 µM,NCI/ADR-RES,98%
same,growth at 0.01 µM,NCI-H226 [10],95%
same,growth at 0.1 µM,RXF 393,69%
same,growth at 0.1 µM,MCF7,56%
same,growth at 0.01 µM,PC-3,95%
same,growth at 0.01 µM,NCI-H322M,97%
same,growth at 0.01 µM,COLO 205,92%
same,GI50,SNB-19,0.403 µM
same,LC50,SNB-19,> 100 µM
same,TGI,SNB-19,> 100 µM
same,growth at 0.01 µM,OVCAR-4,90%
same,growth at 100 µM,SF-268,-12%
same,GI50,UACC-257,≥ 0.148 µM
same,LC50 (concentration killing 50% of cells),UACC-257,> 100 µM
same,TGI,UACC-257,> 100 µM
same,growth at 0.1 µM,RPMI-8226 [11],94%
same,growth at 100 µM,K562,17%
same,growth at 0.1 µM,NCI-H226 [12],94%
same,GI50,RPMI-8226 [13],0.57 µM
same,LC50,RPMI-8226 [13],> 100 µM
same,TGI,RPMI-8226 [13],> 100 µM
same,growth at 100 µM,MOLT-4 [14],6%
CCc1cccc(C)c1NC(=O)c1sc2nc3c(cc2c1N)C(=O)CCC3,growth at 1 µM,RPMI-8226 [1],44%
same,GI50,MOLT-4 [2],2.42 µM
same,TGI,MOLT-4 [2],≥ 100 µM
same,CC50,MOLT-4 [2],> 100 µM
same,growth at 0.1 µM,SW-620,91%
same,growth at 100 µM,NCI-H460,-33%
same,growth at 0.01 µM,786-0 [3],86%
same,growth at 100 µM,CAKI-1,12%
same,growth at 1 µM,OVCAR-8 [4],62%
same,growth at 100 µM,HOP-62,28%
same,growth at 0.01 µM,SR,96%
same,growth at 100 µM,A498 [5],-16%
same,growth at 100 µM,786-0 [6],11%
same,growth at 0.1 µM,IGROV-1,104%
same,growth at 1 µM,LOX IMVI,43%
same,growth at 0.01 µM,OVCAR-8 [7],99%
same,GI50,786-0 [8],0.542 µM
same,TGI,786-0 [8],> 100 µM
same,CC50,786-0 [8],> 100 µM
same,growth at 0.1 µM,A498 [9],72%
same,growth at 0.1 µM,MDA-MB-468,91%
same,growth at 0.01 µM,NCI/ADR-RES,100%
same,growth at 0.01 µM,NCI-H226 [10],96%
same,growth at 0.1 µM,RXF 393,74%
same,growth at 0.1 µM,MCF7,90%
same,growth at 0.01 µM,PC-3,94%
same,growth at 0.01 µM,NCI-H322M,91%
same,growth at 0.01 µM,COLO 205,96%
same,GI50,SNB-19,0.87 µM
same,LC50,SNB-19,> 100 µM
same,TGI,SNB-19,> 100 µM
same,growth at 0.01 µM,OVCAR-4,89%
same,growth at 100 µM,SF-268,5%
same,GI50,UACC-257,0.185 µM
same,LC50 (concentration killing 50% of cells),UACC-257,> 100 µM
same,TGI,UACC-257,62.3 µM
same,growth at 0.1 µM,RPMI-8226 [11],102%
same,growth at 100 µM,K562,-52%
same,growth at 0.1 µM,NCI-H226 [12],94%
same,GI50,RPMI-8226 [13],0.0141 µM
same,LC50,RPMI-8226 [13],> 100 µM
same,TGI,RPMI-8226 [13],≥ 100 µM
same,growth at 100 µM,MOLT-4 [14],-9%
